According to publication PMC9564113 (Peptide Science (Hoboken, N.j.), 2022):
Values after ≈ are worked out from the molar mass of the structure shown. Like-named read-outs stand apart in the source and are kept apart here. Ends that are not written are not given here.

Legend:
[1] = system: Klebsiella pneumoniae E406‐17; experiment: Broth microdilution MIC, K. pneumoniae E406-17; type: cell-based; conditions: TSB, 37 °C, 18–20 h
Method in brief: (§1)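 Log-phase cultures (OD600 ≈ 0.5) grown in tryptic soy broth were diluted to 0.001 OD and added to serially diluted test compound. Peptide stocks were freshly made in autoclaved water and quantitated by UV. Plates were incubated at 37 °C for 18–20 h and read at 630 nm for growth.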

Escherichia coli E423‐17 = experiment: Broth microdilution MIC, E. coli E423-17; type: cell-based; conditions: TSB, 37 °C, 18–20 h
Method in brief: as §1

[2] = system: Staphylococcus aureus USA300 LAC; experiment: Broth microdilution MIC, S. aureus USA300 LAC; type: cell-based; conditions: for Antibacterial minimal inhibitory concentration, Staphylococcus aureus USA300 LAC: broth microdilution, 37 °C, 18–20 h, read at 630 nm; for MIC: Staphylococcus aureus; for MIC, S. aureus clinical strain USA300: Table 5, broth microdilution
Method in brief: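 Broth microdilution was run in tryptic soy broth. Log-phase USA300 LAC (OD600 ≈ 0.5) was diluted to 0.001 OD over serially diluted test compound, incubated 18–20 h at 37 °C and read at 630 nm. For medium effects the broth was adjusted to pH 5.5, 6.8, 7.4 or 8.0, brought to 100 mM NaCl, or supplemented with 1, 5 or 10% human serum.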

[3] = system: Pseudomonas aeruginosa E411‐17; experiment: Broth microdilution MIC, P. aeruginosa E411-17; type: cell-based; conditions: TSB, 37 °C, 18–20 h
Method in brief: as §1

[4] = system: Staphylococcus epidermidis 1457; experiment: Broth microdilution MIC, S. epidermidis 1457; type: cell-based; conditions: TSB, 37 °C, 18–20 h
Method in brief: as §1

[5] = system: Acinetobacter baumannii B28‐16; experiment: Broth microdilution MIC, A. baumannii B28-16; type: cell-based; conditions: TSB, 37 °C, 18–20 h
Method in brief: as §1

[6] = system: S. aureus USA300 membranes; experiment: Membrane permeabilization; type: cell-based, Staphylococcus aureus; conditions: in PBS, 4 × MIC (YZ103 16 μM, YZ105 4 μM, nafcillin 2 μM, linezolid 16 μM, LL‐37 16 μM), 20 μM propidium iodide, 37 °C
S. aureus USA300 = experiment: Killing kinetics of exponential bacteria; type: cell-based, Staphylococcus aureus; conditions: 4 × MIC (YZ105 4 uM, nafcillin 2 μM, linezolid 16 μM), 2 h, exponential phase bacteria, colony counting
[7] = system: S. aureus USA300 LAC biofilms; experiment: Effect on 24 h preformed biofilms; type: cell-based, Staphylococcus aureus
Method in brief: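 Biofilms were formed for 24 h at 37 °C from exponential-phase USA300 LAC. After PBS washes they were exposed to test compound in fresh TSB for 24 h at 37 °C. Following further washes, viable cells were measured by XTT (2 h, 37 °C, A450, blank of medium plus XTT). Results are given as % growth relative to untreated (100%), with water-treated and uninoculated controls; mean ± SD, p < 0.05.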

[8] = system: S. aureus USA300 membrane potential; experiment: Membrane depolarization; type: cell-based, Staphylococcus aureus; conditions: DiBAC4(3) 500 nM; YZ105 8 μM, nafcillin 4 μM, linezolid 32 μM; Triton X‐100 positive control
Method in brief: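 USA300 was grown in TSB to exponential phase, washed twice with PBS, and resuspended in PBS with 25 mM glucose (15 min, 37 °C). DiBAC4(3) was added to 500 nM. Baseline fluorescence (ex 485/em 520 nm) was read for 20 min. Test compound was then added and reading continued for 40 min, with Triton X-100 as positive control.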

[9] = system: Gram‐positive pathogens (S. aureus, Enterococcus faecalis, Streptococcus spp., Bacillus anthracis, Clostridioides difficile, Propionibacterium acnes, Mycobacter); conditions: cited from earlier work
[10] = system: Gram‐positive and Gram‐negative bacteria; conditions: G+ = Gram‐positive bacteria; cited from earlier work
[11] = system: Nafcillin‐resistant S. aureus USA300; experiment: Antibacterial assay, nafcillin-resistant S. aureus USA300; type: cell-based, Staphylococcus aureus
Method in brief: as §1

S. aureus Mu50 = experiment: Antibacterial assay, S. aureus clinical strain Mu50; type: cell-based, Staphylococcus aureus; conditions: broth microdilution, TSB
Method in brief: as §1

S. aureus USA400 = experiment: Antibacterial assay, S. aureus clinical strain USA400; type: cell-based, Staphylococcus aureus; conditions: broth microdilution, TSB
Method in brief: as §1

S. aureus Newman = experiment: Antibacterial assay, S. aureus clinical strain Newman; type: cell-based, Staphylococcus aureus; conditions: broth microdilution, TSB
Method in brief: as §1

S. aureus USA200 = experiment: Antibacterial assay, S. aureus clinical strain USA200; type: cell-based, Staphylococcus aureus; conditions: broth microdilution, TSB
Method in brief: as §1

[12] = USA300, pH 5.5, read-out: MIC against S. aureus USA300, pH 5.5
[13] = USA300, pH 6.8, read-out: MIC against S. aureus USA300, pH 6.8
[14] = USA300, pH 7.4, read-out: MIC against S. aureus USA300, pH 7.4
[15] = USA300, pH 8, read-out: MIC against S. aureus USA300, pH 8
[16] = USA300, read-out: MIC against S. aureus USA300, 100 mM NaCl

FLSKILSTLRILF-NH2 [YZ107]
Antibacterial minimal inhibitory concentration, Klebsiella pneumoniae E406‐17 [1]: >16 µM
Antibacterial minimal inhibitory concentration, Escherichia coli E423‐17 (Escherichia coli E423‐17): 8 µM
Antibacterial minimal inhibitory concentration, Staphylococcus aureus USA300 LAC ([2]; TSB): 2 µM
Antibacterial minimal inhibitory concentration, Pseudomonas aeruginosa E411‐17 [3]: 8 to 16 µM
Antibacterial minimal inhibitory concentration, Staphylococcus epidermidis 1457 [4]: 2 µM
Antibacterial minimal inhibitory concentration, Acinetobacter baumannii B28‐16 [5]: 4 to 8 µM

CC(=O)NC[C@H]1CN(c2ccc(N3CCOCC3)c(F)c2)C(=O)O1 [Linezolid, linezolid, reference compound]
Membrane permeabilization (propidium iodide fluorescence) [6]: neither nafcillin nor linezolid permeabilized the membranes
Reduction of MRSA counts (CFU) in killing kinetics (S. aureus USA300): 1 log
Effect on 24 h preformed biofilms in combination ([7]; in the presence of 2 μM YZ105, XTT): became more effective
MIC [2, 12]: 4 µM (≈ 1.35 µg/mL)
MIC [2, 13]: 4 µM (≈ 1.35 µg/mL)
MIC [2, 14]: 4 µM (≈ 1.35 µg/mL)
MIC [2, 15]: 4 to 8 µM (≈ 1.35 to 2.7 µg/mL)
MIC [2, 16]: 4 µM (≈ 1.35 µg/mL)
Membrane depolarization [8]: neither nafcillin nor linezolid was able to

FLSKILSTLRILL-NH2 [YZ106]
Antibacterial minimal inhibitory concentration, Klebsiella pneumoniae E406‐17 [1]: >16 µM
Antibacterial minimal inhibitory concentration, Escherichia coli E423‐17 (Escherichia coli E423‐17): 8 to 16 µM
Antibacterial minimal inhibitory concentration, Staphylococcus aureus USA300 LAC ([2]; TSB): 2 µM
Antibacterial minimal inhibitory concentration, Pseudomonas aeruginosa E411‐17 [3]: >16 µM
Antibacterial minimal inhibitory concentration, Staphylococcus epidermidis 1457 [4]: 1 to 2 µM
Antibacterial minimal inhibitory concentration, Acinetobacter baumannii B28‐16 [5]: 8 µM

teixobactin
MIC [9]: 5 to 250 ng/mL
Activity spectrum [10]: Mainly G+

CC[C@H](C)[C@H](NC(=O)[C@H](CCCNC(=N)N)NC(=O)[C@H](C)NC(=O)[C@@H](NC(=O)[C@H](CO)NC(=O)[C@@H](NC(=O)[C@@H](NC(=O)[C@H](CCC(N)=O)NC(=O)[C@H](CO)NC(=O)[C@@H](NC(=O)[C@@H](N)Cc1ccccc1)[C@@H](C)CC)[C@@H](C)CC)[C@@H](C)CC)[C@@H](C)O)C(=O)N[C@@H](CC(C)C)C(=O)N[C@@H](CC(C)C)C(N)=O [YZ104]
Antibacterial minimal inhibitory concentration, Klebsiella pneumoniae E406‐17 [1]: >16 µM
Antibacterial minimal inhibitory concentration, Escherichia coli E423‐17 (Escherichia coli E423‐17): >16 µM
Antibacterial minimal inhibitory concentration, Staphylococcus aureus USA300 LAC ([2]; TSB): >16 µM
Antibacterial minimal inhibitory concentration, Pseudomonas aeruginosa E411‐17 [3]: >16 µM
Antibacterial minimal inhibitory concentration, Staphylococcus epidermidis 1457 [4]: >16 µM
Antibacterial minimal inhibitory concentration, Acinetobacter baumannii B28‐16 [5]: >16 µM

LL‐37: human cathelicidin LL‐37 (LLGDFFRKSKEKIGKEFKRIVQRIKDFLRNLVPRTES; Antibacterial peptide LL-37; UniProt P49913 134-170, looked up)
Membrane permeabilization (propidium iodide fluorescence) [6]: steady increase in fluorescence with time

CCOc1ccc2ccccc2c1C(=O)N[C@@H]1C(=O)N2[C@@H]1SC(C)(C)[C@@H]2C(=O)O [Nafcillin, nafcillin, reference compound]
Membrane permeabilization (propidium iodide fluorescence) [6]: neither nafcillin nor linezolid permeabilized the membranes
Reduction of MRSA counts (CFU) in killing kinetics (S. aureus USA300): barely reduced bacterial burden
Effect on 24 h preformed biofilms ([7]; 24 h treatment in TSB, live cells by XTT at 450 nm, relative to untreated (100%)): did not display a clear effect
MIC [2, 12]: 0.5 µM (≈ 0.207 µg/mL)
MIC [2, 13]: 1 µM (≈ 0.414 µg/mL)
MIC [2, 14]: 0.5 to 1 µM (≈ 0.207 to 0.414 µg/mL)
MIC [2, 15]: 1 µM (≈ 0.414 µg/mL)
MIC [2, 16]: 1 to 2 µM (≈ 0.414 to 0.829 µg/mL)
Increase of MIC values by serum ([2]; TSB with human serum compared with normal TSB): 4–8 fold
Membrane depolarization [8]: neither nafcillin nor linezolid was able to
MIC ([11]; Staphylococcus aureus, USA300, read-out: MIC, Nafcillin‐resistant USA300): 1020 µM (≈ 424 µg/mL)

FLSQILSTLRILL-NH2 [YZ105]
MIC, S. aureus clinical strain Mu 50 (S. aureus Mu50): 2 µM
Antibacterial minimal inhibitory concentration, Klebsiella pneumoniae E406‐17 [1]: >16 µM
Antibacterial minimal inhibitory concentration, Escherichia coli E423‐17 (Escherichia coli E423‐17): >16 µM
MIC, S. aureus clinical strain USA400 (S. aureus USA400): 1 µM
MIC, S. aureus clinical strain Newman (S. aureus Newman): 2 µM
MIC against S. aureus USA300, pH 5.5 ([2]; TSB adjusted to pH 5.5): 4–8 μM
MIC against S. aureus USA300, pH 6.8 ([2]; TSB adjusted to pH 6.8): 2 μM
MIC against S. aureus USA300, pH 8 ([2]; TSB adjusted to pH 8.0): <0.5 μM
MIC against S. aureus USA300, 100 mM NaCl ([2]; TSB with 100 mM NaCl added): 2 µM
MIC against S. aureus USA300, 1% serum ([2]; TSB with 1% human serum): 2 µM
MIC against S. aureus USA300, 5% serum ([2]; TSB with 5% human serum): 8 µM
MIC against S. aureus USA300, 10% serum ([2]; TSB with 10% human serum): 8 to 16 µM
MIC against S. aureus USA300, pH 7.4 ([2]; TSB, pH 7.4 (normal condition)): 1–2 μM
MIC, S. aureus clinical strain USA300 ([2]; TSB): 1 µM
Antibacterial minimal inhibitory concentration, Staphylococcus aureus USA300 LAC ([2]; TSB): 1 µM
Antibacterial minimal inhibitory concentration, Pseudomonas aeruginosa E411‐17 [3]: >16 µM
MIC, Nafcillin‐resistant USA300 ([11]; broth microdilution, TSB): 2 µM
Antibacterial minimal inhibitory concentration, Staphylococcus epidermidis 1457 [4]: 1 µM
Antibacterial minimal inhibitory concentration, Acinetobacter baumannii B28‐16 [5]: >16 µM
MIC, S. aureus clinical strain USA200 (S. aureus USA200): 1 µM

CC[C@H](C)[C@H](NC(=O)[C@H](CCCNC(=N)N)NC(=O)[C@H](C)NC(=O)[C@@H](NC(=O)[C@H](CO)NC(=O)[C@@H](NC(=O)[C@@H](NC(=O)[C@H](CCC(N)=O)NC(=O)[C@H](CO)NC(=O)[C@@H](NC(=O)[C@@H](N)Cc1ccccc1)[C@@H](C)CC)[C@@H](C)CC)[C@@H](C)CC)[C@@H](C)O)C(N)=O [YZ103]
MIC, S. aureus clinical strain Mu 50 (S. aureus Mu50): >32 µM
Antibacterial minimal inhibitory concentration, Klebsiella pneumoniae E406‐17 [1]: >16 µM
Antibacterial minimal inhibitory concentration, Escherichia coli E423‐17 (Escherichia coli E423‐17): >16 µM
MIC, S. aureus clinical strain USA400 (S. aureus USA400): >32 µM
MIC, S. aureus clinical strain Newman (S. aureus Newman): >32 µM
MIC, S. aureus clinical strain USA300 ([2]; TSB): >32 µM
Antibacterial minimal inhibitory concentration, Staphylococcus aureus USA300 LAC ([2]; TSB): >16 µM
Antibacterial minimal inhibitory concentration, Pseudomonas aeruginosa E411‐17 [3]: >16 µM
Antibacterial minimal inhibitory concentration, Staphylococcus epidermidis 1457 [4]: >16 µM
Antibacterial minimal inhibitory concentration, Acinetobacter baumannii B28‐16 [5]: >16 µM
MIC, S. aureus clinical strain USA200 (S. aureus USA200): >32 µM
